The subject of data set [1] is B16-F1. As to the kind of experiment: Induction of apoptosis in mouse B16-F1 cells assessed as early apoptotic cells at 283.90 uM after 24 hrs by propidium iodide staining-based flow cytometric method (reference value: 0.5%). The data set is classed as functional. Background: In flow cytometry, cells or beads pass a laser one at a time.
In data set [2] the test system is B16-F1. As to the kind of experiment: Induction of apoptosis in mouse B16-F1 cells assessed as early apoptotic cells at 283.90 uM after 48 hrs by propidium iodide staining-based flow cytometric method (reference value: 0.2%). The data set is classed as functional.
Data set [3] relates to PBMC. As to the kind of experiment: Induction of apoptosis in human PBMC assessed as necrotic cells at 400 ug/ml after 24 hrs by propidium iodide staining-based flow cytometric method (reference value: 1%). The data set is classed as cell-based.
Data set [4] concerns B16-F1. In words: Induction of apoptosis in mouse B16-F1 cells assessed as late apoptotic cells at 283.90 uM after 72 hrs by propidium iodide staining-based flow cytometric method (reference value: 1.4%). The data set is classed as functional.
Data set [5] relates to B16-F1. As to the kind of experiment: Induction of apoptosis in mouse B16-F1 cells assessed as necrotic cells at 283.90 uM after 24 hrs by propidium iodide staining-based flow cytometric method (reference value: 0.4%). Format: functional.
Data set [6] has as its system PBMC. As to the kind of experiment: Induction of apoptosis in human PBMC assessed as late apoptotic cells at 500 ug/ml after 24 hrs by propidium iodide staining-based flow cytometric method (reference value: 0.6%). Format: cell-based.
Data set [7] relates to B16-F1. In words: Antitumor activity against mouse B16-F1 cells allografted in C57BL/6 mouse assessed as tumor volume at 300 ug, ip administered every other day up to day 29 measured on day 29 post last dose (reference value: 2.83 cm'3). Format: functional. An outline of the steps: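 Male C57BL/6 mice, 6-8 weeks old, received 10^5 B16.F1 cells sc in the right flank on day 0. From day 11 (palpable tumors), 5 mice/group were randomized and given ip doses in 200 µL PBS every other day, 8 doses in total, up to day 29. Control group received PBS. Tumors were measured by caliper every two days; volume = 1/2(length × width²).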

For data set [8], the system named is Mus musculus. In words: In vivo induction of tumor-reactive immune response in C57BL/6 mouse allografted with mouse B16-F1 cells assessed as splenocyte-mediated NK-sensitive mouse YAC-1 cell lysis at 600 ug, ip administered every other day up to day 29 measured on day 29 post last dose by flow cytometric method (reference value: 1.2 to 1.7). Format: functional. In outline:
(§1)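 Male C57BL/6 mice (6-8 wk) were injected sc in the right flank with 10⁵ B16.F1 cells in PBS on day 0. From day 11, when tumors were palpable, they received ip doses in 200 µL PBS every other day (8 doses; 5 mice/group). On day 29, splenocytes were co-cultured unstimulated with targets at E:T 100:1 for 6 h at 37°C. CD107a/b MFI was read by flow cytometry, 2 mice/group tested individually.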

Data set [9] concerns PBMC. As to the kind of experiment: Induction of apoptosis in human PBMC assessed as necrotic cells at 300 ug/ml after 24 hrs by propidium iodide staining-based flow cytometric method (reference value: 1%). The data set is classed as cell-based.
The test system of the next data set is SK-BR-3. As to the kind of experiment: Antiproliferative activity against human SKBR3 cells after 72 hrs by MTT reduction assay. Format: functional, cell-based. The following applies: SK-BR-3, 72 h. An outline of the steps: (§2)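 MTT reduction assay; adherent lines left to adhere overnight, suspension lines (HL-60, K562) seeded on the day. […] Incubation was 72 h at 37°C, with MTT added for the last 4 h. OD read at 545 nm (reference 690 nm). IC50 from 100(A0-A)/A0=50; means ± SD of 3 independent experiments.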
A general note: Tetrazolium dyes change colour on reduction, which living cells bring about.

The subject of data set [10] is Mus musculus. In words: In vivo induction of tumor-reactive immune response in C57BL/6 mouse allografted with mouse B16-F1 cells assessed as splenocyte-mediated mouse WEHI 164 cell lysis at 600 ug, ip administered every other day up to day 29 measured on day 29 post last dose by flow cytometric method (reference value: 1.2 to 1.6). Format: functional. In outline: as §1

In data set [11] the test system is PBMC. As to the kind of experiment: Induction of apoptosis in human PBMC assessed as early apoptotic cells at 500 ug/ml after 24 hrs by propidium iodide staining-based flow cytometric method (reference value: 0.1%). Format: cell-based.
For data set [12], the system named is B16-F1. In words: Induction of apoptosis in mouse B16-F1 cells assessed as early apoptotic cells at 283.90 uM after 72 hrs by propidium iodide staining-based flow cytometric method (reference value: 0.4%). The data set is classed as functional.
For the next data set, the system named is K562. As to the kind of experiment: Antiproliferative activity against human K562 cells after 72 hrs by MTT reduction assay. The data set is classed as functional, cell-based. The following applies: K562, 72 h. An outline of the steps: as §2
The subject of data set [13] is PBMC. As to the kind of experiment: Induction of apoptosis in human PBMC assessed as early apoptotic cells at 400 ug/ml after 24 hrs by propidium iodide staining-based flow cytometric method (reference value: 0.1%). Format: cell-based.

Consider `C/C=C1/[C@H](O[C@@H]2O[C@H](CO)[C@@H](O)[C@H](O)[C@H]2O)OC=C(C(=O)OC)[C@H]1CC(=O)OCCc1ccc(O)c(O)c1` [OLEUROPEIN], for which the Activity with B16-F1 [1] turned out to be 9.3%; with B16-F1 [2], 13.6%; with PBMC [3] it was 4.3%; in the data set on B16-F1 [4], 15.5%; with B16-F1 [5] it was 2.1%; in the data set on PBMC [6], 6.3%. Moreover, the Activity in the data set with B16-F1 [7] amounted to 2.41 cm3; in the data set on PBMC [9], 3.9%; in the data set with PBMC [11], 3.1%; in the data set with B16-F1 [12], 22.5%; with PBMC [13], 1.6%. The Flu intensity in the data set with Mus musculus [8] is on record as 2.9 - 3.3; in the data set with Mus musculus [10], 2.5 - 2.7. The IC50 was 160 µM with SK-BR-3 and 64.7 µM with K562.

For orientation: IC50 means the midpoint of a concentration-inhibition curve. Lower therefore signals inhibition by little substance.

The values above are taken from ChEMBL document CHEMBL4130342, “New semi-synthetic analogs of oleuropein show improved anticancer activity in vitro and in vivo” (Eur J Med Chem, 2017).
